What was measured:
Settings in all cases: Bos taurus; call rule not given here
[1] = tested on: COC(=O)c1cc(O)c(O)c(O)c1; assay: (§1) Induction of H2O2-inactivated bovine milk lactoperoxidase pseudo-halogenating activity assessed as increase in hypothiocyanate formation by measuring substrate Km using thiocyanate as substrate by Lineweaver-Burk plot
Outline: (§2)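 Bovine milk LPO, lyophilized (about 80% purity), 5 nM final, in PBS (10 mM, pH 7.4) at 37 °C with 2 mM SCN−, 50 μM TNB and 80 μM H2O2. Compounds from 5 or 10 mM DMSO stocks, final 0.01–500 μM. −OSCN formation followed at 412 nm as TNB conversion to DTNB in a plate reader. KM, Vmax, kcat and specificity constant from Lineweaver–Burk plots. Mean ± SD, n = 3.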

[2] = tested on: O=C(/C=C/c1ccc(O)c(O)c1)O[C@@H]1C[C@](O)(C(=O)O)C[C@@H](O)[C@H]1O; assay: as §1; outline: as §2
[3] = tested on: O=C(O)c1cc(O)c(O)c(O)c1; assay: as §1; outline: as §2
[4] = tested on: O=C(OC[C@H]1O[C@@H](OC(=O)c2cc(O)c(O)c(O)c2)[C@H](O)[C@@H](OC(=O)c2cc(O)c(O)c(O)c2)[C@@H]1O)c1cc(O)c(O)c(O)c1; assay: as §1; outline: as §2
[5] = tested on: O=C(OC[C@H]1O[C@@H](OC(=O)c2cc(O)c(O)c(O)c2)[C@H](OC(=O)c2cc(O)c(O)c(O)c2)[C@@H](OC(=O)c2cc(O)c(O)c(O)c2)[C@@H]1OC(=O)c1cc(O)c(O)c(O)c1)c1cc(O)c(O)c(O)c1; assay: as §1; outline: as §2
[6] = tested on: O=C(O[C@@H]1Cc2c(O)cc(O)cc2O[C@@H]1c1cc(O)c(O)c(O)c1)c1cc(O)c(O)c(O)c1; assay: as §1; outline: as §2
[7] = tested on: O=C1O[C@@H]2[C@@H](OC(=O)c3cc(O)c(O)c(O)c3-c3c1cc(O)c(O)c3O)[C@H](O)O[C@@H]1COC(=O)c3cc(O)c(O)c(O)c3-c3c(O)c(O)c4oc(=O)c5c(c(O)c(O)c6oc(=O)c3c4c65)-c3c(cc(O)c(O)c3O)C(=O)O[C@@H]21; assay: as §1; outline: as §2
[8] = tested on: O=c1oc2c(O)c(O)cc3c(=O)oc4c(O)c(O)cc1c4c23; assay: as §1; outline: as §2
[9] = tested on: Oc1cc(O)c2c(c1)O[C@@]1(c3ccc(O)c(O)c3)Oc3cc(O)c4c(c3[C@@H]2[C@H]1O)O[C@H](c1ccc(O)c(O)c1)[C@H](O)C4; assay: as §1; outline: as §2
[10] = tested on: Oc1cc(O)c2c(c1)O[C@H](c1cc(O)c(O)c(O)c1)[C@H](O)C2; assay: as §1; outline: as §2
[11] = tested on: Oc1cc(O)c2c(c1)O[C@H](c1ccc(O)c(O)c1)[C@H](O)C2; assay: as §1; outline: as §2
[12] = tested on: Oc1cc(O)c2c(c1)O[C@H](c1ccc(O)c(O)c1)[C@H](O)[C@H]2c1c(O)cc(O)c2c1O[C@H](c1ccc(O)c(O)c1)[C@H](O)C2; assay: as §1; outline: as §2
[13] = tested on: Oc1cc(O)c2c(c1)O[C@H](c1ccc(O)c(O)c1)[C@H](O)[C@H]2c1c(O)cc(O)c2c1O[C@H](c1ccc(O)c(O)c1)[C@H](O)[C@H]2c1c(O)cc(O)c2c1O[C@H](c1ccc(O)c(O)c1)[C@H](O)C2; assay: as §1; outline: as §2
[14] = tested on: COC(=O)c1cc(O)c(O)c(O)c1; assay: (§3) Induction of H2O2-inactivated bovine milk lactoperoxidase pseudo-halogenating activity assessed as increase in hypothiocyanate formation by measuring substrate Kcat using thiocyanate as substrate by Lineweaver-Burk plot; outline: as §2
[15] = tested on: O=C(/C=C/c1ccc(O)c(O)c1)O[C@@H]1C[C@](O)(C(=O)O)C[C@@H](O)[C@H]1O; assay: as §3; outline: as §2
[16] = tested on: O=C(O)c1cc(O)c(O)c(O)c1; assay: as §3; outline: as §2
[17] = tested on: O=C(OC[C@H]1O[C@@H](OC(=O)c2cc(O)c(O)c(O)c2)[C@H](O)[C@@H](OC(=O)c2cc(O)c(O)c(O)c2)[C@@H]1O)c1cc(O)c(O)c(O)c1; assay: as §3; outline: as §2
[18] = tested on: O=C(OC[C@H]1O[C@@H](OC(=O)c2cc(O)c(O)c(O)c2)[C@H](OC(=O)c2cc(O)c(O)c(O)c2)[C@@H](OC(=O)c2cc(O)c(O)c(O)c2)[C@@H]1OC(=O)c1cc(O)c(O)c(O)c1)c1cc(O)c(O)c(O)c1; assay: as §3; outline: as §2
[19] = tested on: O=C(O[C@@H]1Cc2c(O)cc(O)cc2O[C@@H]1c1cc(O)c(O)c(O)c1)c1cc(O)c(O)c(O)c1; assay: as §3; outline: as §2
[20] = tested on: O=C1O[C@@H]2[C@@H](OC(=O)c3cc(O)c(O)c(O)c3-c3c1cc(O)c(O)c3O)[C@H](O)O[C@@H]1COC(=O)c3cc(O)c(O)c(O)c3-c3c(O)c(O)c4oc(=O)c5c(c(O)c(O)c6oc(=O)c3c4c65)-c3c(cc(O)c(O)c3O)C(=O)O[C@@H]21; assay: as §3; outline: as §2
[21] = tested on: O=c1oc2c(O)c(O)cc3c(=O)oc4c(O)c(O)cc1c4c23; assay: as §3; outline: as §2
[22] = tested on: Oc1cc(O)c2c(c1)O[C@@]1(c3ccc(O)c(O)c3)Oc3cc(O)c4c(c3[C@@H]2[C@H]1O)O[C@H](c1ccc(O)c(O)c1)[C@H](O)C4; assay: as §3; outline: as §2
[23] = tested on: Oc1cc(O)c2c(c1)O[C@H](c1cc(O)c(O)c(O)c1)[C@H](O)C2; assay: as §3; outline: as §2
[24] = tested on: Oc1cc(O)c2c(c1)O[C@H](c1ccc(O)c(O)c1)[C@H](O)C2; assay: as §3; outline: as §2
[25] = tested on: Oc1cc(O)c2c(c1)O[C@H](c1ccc(O)c(O)c1)[C@H](O)[C@H]2c1c(O)cc(O)c2c1O[C@H](c1ccc(O)c(O)c1)[C@H](O)C2; assay: as §3; outline: as §2
[26] = tested on: Oc1cc(O)c2c(c1)O[C@H](c1ccc(O)c(O)c1)[C@H](O)[C@H]2c1c(O)cc(O)c2c1O[C@H](c1ccc(O)c(O)c1)[C@H](O)[C@H]2c1c(O)cc(O)c2c1O[C@H](c1ccc(O)c(O)c1)[C@H](O)C2; assay: as §3; outline: as §2
[27] = tested on: COC(=O)c1cc(O)c(O)c(O)c1; assay: (§4) Induction of H2O2-inactivated bovine milk lactoperoxidase pseudo-halogenating activity assessed as increase in hypothiocyanate formation by measuring ratio of Kcat to Km for substrate using thiocyanate as substrate by Lineweaver-Burk plot; outline: as §2
[28] = tested on: O=C(/C=C/c1ccc(O)c(O)c1)O[C@@H]1C[C@](O)(C(=O)O)C[C@@H](O)[C@H]1O; assay: as §4; outline: as §2
[29] = tested on: O=C(O)c1cc(O)c(O)c(O)c1; assay: as §4; outline: as §2
[30] = tested on: O=C(OC[C@H]1O[C@@H](OC(=O)c2cc(O)c(O)c(O)c2)[C@H](O)[C@@H](OC(=O)c2cc(O)c(O)c(O)c2)[C@@H]1O)c1cc(O)c(O)c(O)c1; assay: as §4; outline: as §2
[31] = tested on: O=C(O[C@@H]1Cc2c(O)cc(O)cc2O[C@@H]1c1cc(O)c(O)c(O)c1)c1cc(O)c(O)c(O)c1; assay: as §4; outline: as §2
[32] = tested on: O=C1O[C@@H]2[C@@H](OC(=O)c3cc(O)c(O)c(O)c3-c3c1cc(O)c(O)c3O)[C@H](O)O[C@@H]1COC(=O)c3cc(O)c(O)c(O)c3-c3c(O)c(O)c4oc(=O)c5c(c(O)c(O)c6oc(=O)c3c4c65)-c3c(cc(O)c(O)c3O)C(=O)O[C@@H]21; assay: as §4; outline: as §2
[33] = tested on: O=c1oc2c(O)c(O)cc3c(=O)oc4c(O)c(O)cc1c4c23; assay: as §4; outline: as §2
[34] = tested on: Oc1cc(O)c2c(c1)O[C@@]1(c3ccc(O)c(O)c3)Oc3cc(O)c4c(c3[C@@H]2[C@H]1O)O[C@H](c1ccc(O)c(O)c1)[C@H](O)C4; assay: as §4; outline: as §2
[35] = tested on: Oc1cc(O)c2c(c1)O[C@H](c1cc(O)c(O)c(O)c1)[C@H](O)C2; assay: as §4; outline: as §2
[36] = tested on: Oc1cc(O)c2c(c1)O[C@H](c1ccc(O)c(O)c1)[C@H](O)C2; assay: as §4; outline: as §2
[37] = tested on: Oc1cc(O)c2c(c1)O[C@H](c1ccc(O)c(O)c1)[C@H](O)[C@H]2c1c(O)cc(O)c2c1O[C@H](c1ccc(O)c(O)c1)[C@H](O)C2; assay: as §4; outline: as §2
[38] = tested on: Oc1cc(O)c2c(c1)O[C@H](c1ccc(O)c(O)c1)[C@H](O)[C@H]2c1c(O)cc(O)c2c1O[C@H](c1ccc(O)c(O)c1)[C@H](O)[C@H]2c1c(O)cc(O)c2c1O[C@H](c1ccc(O)c(O)c1)[C@H](O)C2; assay: as §4; outline: as §2

Substance: Lactoperoxidase (Bos taurus) (from UniProt P80025)
- Km [1]: 1.24 µM
- Km [2]: 1.26 µM
- Km [3]: 177 µM
- Km [4]: 1.37 µM
- Km [5]: Not Active
- Km [6]: 0.32 µM
- Km [7]: 10.6 µM
- Km [8]: 0.3 µM
- Km [9]: 12.7 µM
- Km [10]: 0.32 to 0.81 µM
- Km [11]: 0.61 µM
- Km [12]: 0.37 µM
- Km [13]: 8.41 µM
- kcat [14]: 80.3 s⁻¹
- kcat [15]: 60.6 s⁻¹
- kcat [16]: 30.9 s⁻¹
- kcat [17]: 63.7 s⁻¹
- kcat [18]: Not Active
- kcat [19]: 13.9 s⁻¹
- kcat [20]: 11.8 s⁻¹
- kcat [21]: 29.3 s⁻¹
- kcat [22]: 60 s⁻¹
- kcat [23]: 13.9 to 43.6 s⁻¹
- kcat [24]: 41.4 s⁻¹
- kcat [25]: 4.53 s⁻¹
- kcat [26]: 6.43 s⁻¹
- kcat/Km [27]: 6.47e+07 M⁻¹ s⁻¹
- kcat/Km [28]: 4.81e+07 M⁻¹ s⁻¹
- kcat/Km [29]: 200000 M⁻¹ s⁻¹
- kcat/Km [30]: 5.03e+07 M⁻¹ s⁻¹
- kcat/Km [31]: 4.38e+07 M⁻¹ s⁻¹
- kcat/Km [32]: 1.1e+06 M⁻¹ s⁻¹
- kcat/Km [33]: 9.83e+07 M⁻¹ s⁻¹
- kcat/Km [34]: 4.74e+06 M⁻¹ s⁻¹
- kcat/Km [35]: 5.37e+07 M⁻¹ s⁻¹
- kcat/Km [36]: 6.84e+07 M⁻¹ s⁻¹
- kcat/Km [37]: 1.21e+07 M⁻¹ s⁻¹
- kcat/Km [38]: 800000 M⁻¹ s⁻¹

— ChEMBL document CHEMBL4118024, “Tannins and Tannin-Related Derivatives Enhance the (Pseudo-)Halogenating Activity of Lactoperoxidase” (J Nat Prod, 2017)
